Values after ≈ are worked out from the molar mass of the structure shown.
Key:
Enterovirus [1] = test: Lowest concentration to reduce viral effect by 50% or more against Rhinovirus (RV)-2; type: functional
Outline: (§1)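 HeLa monolayers were seeded at (1.0-1.3) × 10^5 cells/well, grown 24 h at 36 °C in 5% CO2 to 60–75% cover, then refed with maintenance medium (1-2% heat-inactivated FCS) containing two-fold serial compound dilutions made from a 200 μg/mL stock in Me2SO/medium, with final Me2SO ≤0.1%. Cells were challenged with 10-100 TCID50 virus, and CPE was read microscopically at 48 and 72 h. MIC50 was the lowest concentration giving ≥50% CPE reduction versus virus control. Cytotoxicity was the lowest concentration causing cell death, a growth change or a morphology change in uninfected cultures.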

Enterovirus [2] = test: Lowest concentration to reduce viral effect by 50% or more against Rhinovirus (RV)-1A; type: functional; outline: as §1
HeLa = test: Cytotoxicity concentration in HeLa cells; type: cell-based; conditions: human; outline: as §1
Coxsackievirus [3] = test: Ratio of the MIC50 of 6-(4-Nitro-phenoxy)-nicotinonitrile compared to compound obtained in the same test for coxsackie A21; type: functional
Outline: (§2)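 Relative activity was calculated as the MIC50 of the positive control 5-cyano-2-(4-nitrophenoxy)pyridine divided by the MIC50 of the test compound. Both were measured in parallel in the same HeLa CPE test (48/72 h microscopic reading) against RV-1A, RV-2 or coxsackievirus A21.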

Enterovirus [4] = test: Ratio of the MIC50 of 6-(4-Nitro-phenoxy)-nicotinonitrile compared to compound obtained in the same test for Rhinovirus (RV)-1A; type: functional; outline: as §2
Coxsackievirus [5] = test: Lowest concentration to reduce viral effect by 50% or more against coxsackie virus A21; type: functional; outline: as §1
Enterovirus [6] = test: Ratio of the MIC50 of 6-(4-Nitro-phenoxy)-nicotinonitrile compared to compound obtained in the same test for Rhinovirus (RV)-2; type: functional; outline: as §2

| MIC50 (Enterovirus [1]) [µM] | MIC50 (Enterovirus [2]) [µM] | MIC50 (Coxsackievirus [5]) [µM] | Structure (SMILES) | Toxicity (HeLa) [µM] | Relative activity (Coxsackievirus [3]) | Relative activity (Enterovirus [4]) | Relative activity (Enterovirus [6]) |
| --- | --- | --- | --- | --- | --- | --- | --- |
| 11.6 (≈ 3.13 µg/mL) | 46.3 (≈ 12.5 µg/mL) | 5.7 (≈ 1.54 µg/mL) | COc1ccc(Oc2ccc([N+](=O)[O-])cc2C#N)cc1 | 93 | 2.2 | 0.56 | 2.2 |
| 45 (≈ 12.5 µg/mL) | 22.5 (≈ 6.26 µg/mL) | 90 (≈ 25 µg/mL) | COc1ccc(Oc2ccc(S(C)(=O)=O)cc2)cc1 | > 180 | 0.29 | 0.58 | 0.58 |
| 2 (≈ 0.616 µg/mL) | 8.1 (≈ 2.5 µg/mL) | 3.9 (≈ 1.2 µg/mL) | N#Cc1cc([N+](=O)[O-])ccc1Oc1cccc(C(F)(F)F)c1 | 41 | 5.3 | 1.6 | 25.9 |
| 2.8 (≈ 0.769 µg/mL) | 1.4 (≈ 0.385 µg/mL) | 3.6 (≈ 0.989 µg/mL) | N#Cc1cc([N+](=O)[O-])ccc1Oc1ccc(Cl)cc1 | > 364 | 7.2 | 18.5 | 9.3 |
| 11.1 (≈ 3.13 µg/mL) | 22.2 (≈ 6.27 µg/mL) | 3.5 (≈ 0.988 µg/mL) | CC(=O)c1ccc(Oc2ccc([N+](=O)[O-])cc2C#N)cc1 | > 177 | 0.68 | 0.59 | 1.2 |
| 4.5 (≈ 1.24 µg/mL) | 4.5 (≈ 1.24 µg/mL) | 5.7 (≈ 1.57 µg/mL) | N#Cc1cc([N+](=O)[O-])ccc1Oc1ccccc1Cl | 45 | 2.38 | 4.6 | 4.6 |
| 54 (≈ 12.5 µg/mL) | 54 (≈ 12.5 µg/mL) | 54 (≈ 12.5 µg/mL) | N#Cc1ccc(Oc2ccc(Cl)cc2)nc1 | > 433 | 0.48 | 1.9 | 2 |
| 30 (≈ 6.31 µg/mL) | 60 (≈ 12.6 µg/mL) | 60 (≈ 12.6 µg/mL) | Cc1ccc(Oc2ccc(C#N)cn2)cc1 | 476 | 0.43 | 0.43 | 1.7 |
| 9.5 (≈ 2.51 µg/mL) | 9.5 (≈ 2.51 µg/mL) | 2.3 (≈ 0.607 µg/mL) | N#Cc1ccc(Oc2ccc(Cl)c(Cl)c2)cc1 | 24 | 11.3 | 2.7 | 2.7 |
| 5.4 (≈ 1.3 µg/mL) | 5.4 (≈ 1.3 µg/mL) | 2.7 (≈ 0.649 µg/mL) | N#Cc1cc([N+](=O)[O-])ccc1Oc1ccccc1 | > 42 | 0.96 | 3.8 | 3.8 |
| 12 (≈ 3.18 µg/mL) | 24 (≈ 6.36 µg/mL) | 12 (≈ 3.18 µg/mL) | N#Cc1ccnc(Oc2ccc(Cl)c(Cl)c2)c1 | > 189 | 1.1 | 1.1 | 2.2 |
| 0.26 (≈ 0.0804 µg/mL) | 0.52 (≈ 0.161 µg/mL) | 8.1 (≈ 2.5 µg/mL) | N#Cc1cc([N+](=O)[O-])ccc1Oc1cccc(Cl)c1Cl | > 65 | 3.2 | 25 | 50 |
